Experimental data published in ChEMBL document CHEMBL1138793, “A three-dimensional in silico pharmacophore model for inhibition of Plasmodium falciparum cyclin-dependent kinases and discovery of different classes of novel Pfmrk specific inhibitors” (J Med Chem, 2004).
“And” between values parts separate entries of the source, which are not always exact repeats. Equal values may be shown once.

target: T1, Protein kinase Pfmrk (Plasmodium falciparum, UniProt P90584); test: Inhibition of Plasmodium falciparum cyclin-dependent kinase
T1 sequence (P90584 whole entry): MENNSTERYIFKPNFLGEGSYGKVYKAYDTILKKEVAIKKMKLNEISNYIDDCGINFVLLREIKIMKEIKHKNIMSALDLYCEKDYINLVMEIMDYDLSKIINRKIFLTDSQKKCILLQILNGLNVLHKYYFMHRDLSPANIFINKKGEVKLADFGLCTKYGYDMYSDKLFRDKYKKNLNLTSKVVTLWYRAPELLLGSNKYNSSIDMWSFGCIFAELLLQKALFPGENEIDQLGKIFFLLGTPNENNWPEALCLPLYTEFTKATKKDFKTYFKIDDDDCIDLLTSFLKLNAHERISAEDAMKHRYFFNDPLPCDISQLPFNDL
Procedure, shortened: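 Recombinant 6xHIS-tagged Plasmodial CDK (3.0 μg) expressed in E. coli, assayed with 2.0 μg GST-tagged cyclin Pfcyc-1 and 5.0 μg RNA polymerase II CTD substrate in 40 mM Hepes pH 7.5, 30 mM MnCl₂, 2.0 mM DTT. Enzyme and compound preincubated 5 min at 30 °C. Reaction started with [γ-32P]ATP plus 12.5 μM ATP, run 35 min at 30 °C. Filter plate washed with phosphoric acid, counted by scintillation. Triplicates; IC50 from concentration range.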

Point of comparison: `NC(=S)NC1(c2ccccc2)OC(=O)c2ccccc21` (stereo unspecified), IC50 70 µM. Against it:
- CCOC(=O)c1cc([N+](=O)[O-])ccc1Cl — within 1.5-fold, 87 µM
- NNC(Cc1c[nH]c2ccccc12)C(=O)O (stereo unspecified) — 2.6-fold higher, 182 µM
- CC1NN=C(c2ccccc2)C1[N+](=O)[O-] (stereo unspecified) — 5.6-fold higher, 394 µM
- O=C(/C=C/c1ccccn1)c1ccc([N+](=O)[O-])cc1 — 3.9-fold lower, 18 µM
- O=C1Nc2ccc([N+](=O)[O-])cc2/C1=C/c1ccccc1O — 2-fold lower, 35 µM
- O=C1c2cc(F)ccc2-n2c1nc1ncccc1c2=O — 15-fold lower, 4.7 µM
- Cc1cc(Cl)ccc1NC(=O)c1cccc([N+](=O)[O-])c1 — within 1.5-fold, 69 µM
- O=C(/C=C/c1ccccc1)c1cccc([N+](=O)[O-])c1 — 7-fold lower, 10 µM
- CC(=O)Nc1ccc(C(=O)/C=C/c2ccccc2)cc1 — 4.1-fold lower, 17 µM
- O=C(Cl)c1c2c(nc3c(Cl)cc(Cl)cc13)-c1ccc(Cl)cc1CC2 — 2.8-fold lower, 25 µM
- CN1C(=O)/C(=C\C(=O)c2ccc(Br)cc2)c2ccccc21 — 2.4-fold lower, 29 µM
- O=C1NC(=O)/C(=C2/C(=O)Nc3ccc(F)cc32)S1 — 2.3-fold lower, 30 µM
- COc1ccc(-c2nnc(N(CCO)CCO)o2)cc1 — 2-fold lower, 35.8 µM
- CCOC(=O)/C(=C\c1ccccn1)C(=O)c1ccc([N+](=O)[O-])cc1 — within 1.5-fold, 61 µM
- O=C1Nc2ccccc2/C1=C/C(=O)c1ccccc1 — 18-fold lower, 4 µM
- O=C1Nc2ccccc2/C1=C\c1ccc(C(F)(F)F)cc1 — 2-fold higher, 138 µM
- O=C1c2ccc(Cl)cc2-n2c1nc1ncccc1c2=O — 20-fold lower, 3.5 µM
- COc1ccc2c(c1)/C(=C1\SC(=S)NC1=O)C(=O)N2 — 4.1-fold lower, 17.1 µM
- O=S(=O)(O)c1cc(O)c(/N=N/c2ccc(O)cc2O)c2ccccc12 — 6.4-fold lower, 11 µM
- O=[N+]([O-])c1cc(S(=O)(=O)Nc2ccc(C(F)(F)F)cc2)sc1Cl — 28-fold lower, 2.5 µM
- N#C/C(=C1\OC(=O)N(c2ccc(Cl)cc2)C1=O)c1ccc(Cl)cc1 — 5-fold lower, 14 µM
- O=C1c2cc([N+](=O)[O-])ccc2-n2c1nc1ncccc1c2=O — 540-fold lower, 0.13 µM
- Cc1ccc(C(=O)/C=C2\C(=O)Nc3ccc(Br)cc32)cc1 — 24-fold lower, 2.9 µM
- O=C1/C(=C/c2ccccn2)CCc2ccccc21 — 4.1-fold lower, 17 µM
- O=C(N=C(S)Nc1cc([N+](=O)[O-])ccc1O)c1ccc(Cl)cc1Cl — 7-fold lower, 10 µM
- Cn1cc(C(=O)C(C)(C)N)c2ccccc21 — 1.5-fold lower, 46.2 µM
- O=C1Nc2ccc([N+](=O)[O-])cc2C1=O [5-NITROISATIN] — 12-fold lower, 5.9 µM
- O=c1cc(-c2ccc(O)cc2)oc2cc(O)cc(O)c12 [APIGENIN] — 10-fold lower, 7 µM
- CCN(CC)CCCC(C)Nc1ccnc2cc(Cl)ccc12 (stereo unspecified) [CHLOROQUINE] — 2.1-fold higher, 150 µM
- O=c1c(-c2ccc(O)cc2)coc2cc(O)cc(O)c12 [GENISTEIN] — within 1.5-fold, 93 µM
- CN(C)CCCn1cc(C2=C(c3c[nH]c4ccccc34)C(=O)NC2=O)c2ccccc21 [GF-109203] — 2.9-fold lower, 24 µM
- OC(c1cc(C(F)(F)F)nc2c(C(F)(F)F)cccc12)C1CCCCN1 (stereo unspecified) [MEFLOQUINE] — 5.8-fold lower, 12 µM
- O=c1c(O)c(-c2cc(O)c(O)c(O)c2)oc2cc(O)cc(O)c12 [MYRICETIN] — 2.2-fold higher, 157 µM
- Cn1cnc2c(NCc3ccccc3)nc(NCCO)nc21 [OLOMOUCINE] — 16-fold higher, 1100 µM

In the case of `O=C(CCl)Nc1nc2c(Cl)cccc2s1`, the IC50 is reported as 38 µM and 38.3 µM.
